This note sets out measurements from ChEMBL document CHEMBL2321752, “A potent and highly efficacious Bcl-2/Bcl-xL inhibitor” (J Med Chem, 2013).

Series [1] deals with Induced myeloid leukemia cell differentiation protein Mcl-1 (Homo sapiens, UniProt Q07820). In words: Binding affinity to MCL1 (unknown origin) after 2 hrs by fluorescence polarization assay. In a few lines: (§1)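 Competitive FP binding assay. Preformed protein/fluorescent probe complexes were used at 1.5/1 nM for Bcl-2, 10/2 nM for Bcl-xL and 20/2 nM for Mcl-1. These were mixed with serially diluted inhibitor and shaken gently for 2 h at room temperature before millipolarization was read. IC50 came from nonlinear regression, and Ki was calculated from IC50.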
Sequence of Induced myeloid leukemia cell differentiation protein Mcl-1 (Q07820 whole entry): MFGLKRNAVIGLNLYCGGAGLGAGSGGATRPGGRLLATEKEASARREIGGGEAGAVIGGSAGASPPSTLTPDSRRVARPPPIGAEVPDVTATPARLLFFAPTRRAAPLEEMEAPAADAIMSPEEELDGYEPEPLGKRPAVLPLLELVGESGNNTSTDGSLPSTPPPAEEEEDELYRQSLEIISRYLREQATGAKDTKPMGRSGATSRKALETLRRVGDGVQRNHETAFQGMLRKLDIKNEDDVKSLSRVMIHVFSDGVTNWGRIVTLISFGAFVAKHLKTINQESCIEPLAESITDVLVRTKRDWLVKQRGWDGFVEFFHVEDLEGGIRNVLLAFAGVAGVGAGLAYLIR

The subject of another series is NCI-H187. In words: Cytotoxicity against human NCI-H187 cells assessed as growth inhibition after 4 days by WST assay. The series is classed as functional, cell-based. Particulars: NCI-H187, 96 h. In a few lines: (§2)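 Human small-cell lung cancer line from ATCC, kept in RPMI-1640 with 10% FBS. Cells were exposed to serial compound concentrations for 4 days. WST-8 dye was then added for a further 1–2 h and absorbance read at 450 nm. IC50 was derived from absorbance of treated versus untreated cells. At least three independent experiments per cell line; standard deviation reported.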

Series [2] concerns Mus musculus. In words: Toxicity in SCID mouse assessed as weight loss at 15 mg/kg, iv administered 5 days per week for 2 weeks relative to control. The series is classed as organism-based. Details: dose 15 mg/kg, route intravenous. Particulars: in vivo. In a few lines:
(§3)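 Tolerability run in non-tumor-bearing SCID mice. Compound given intravenously at 15 or 25 mg/kg, daily, 5 days a week for 2 weeks. Weight loss and other signs of toxicity were followed during and after treatment, and the maximum tolerated dose was set from weight loss.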

In another series the test system is NCI-H1963. In words: Cytotoxicity against human NCI-H1963 cells assessed as growth inhibition after 4 days by WST assay. The series is classed as functional, cell-based. The following applies: NCI-H1963, 96 h. In a few lines: as §2
Series [3] relates to NCI-H146. In words: Antitumor activity against human NCI-H146 cells xenografted in SCID mouse assessed as tumor regression at 15 mg/kg, iv administered 5 days per week for 2 weeks. Format: functional, organism-based. Also on record: dose 15 mg/kg. In a few lines: (§4)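 H146 cells (5×10^6, with Matrigel) implanted subcutaneously on the dorsal side of SCID mice, one tumor per mouse. Mice with tumors of 100–150 mm³ were randomized into groups of 8, mean volume 126 mm³. Vehicle or compound given intravenously at 15 mg/kg, daily, 5 days/week for 2 weeks. Tumor volume was followed over time.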

The target in series [4] is Apoptosis regulator Bcl-2 (Homo sapiens, UniProt P10415). In words: Binding affinity to BCL2 (unknown origin) after 2 hrs by fluorescence polarization assay. In a few lines:
as §1

Series [5] deals with NCI-H146. The experiment in a line: Antitumor activity against human NCI-H146 cells xenografted in SCID mouse assessed as tumor regression at 15 mg/kg, iv administered 5 days per week for 2 weeks measured on day 62. The series is classed as functional, organism-based. Also on record: dose 15 mg/kg. In a few lines: as §4
The test system of series [6] is Mus musculus. In words: Toxicity in SCID mouse 15 mg/kg, iv administered 5 days per week for 2 weeks. The series is classed as organism-based. Details: dose 15 mg/kg, route intravenous. Particulars: in vivo. In a few lines: as §3
In series [7] the test system is Mus musculus. The experiment in a line: Toxicity in SCID mouse xenografted with human NCI-H146 cells 15 mg/kg, iv administered 5 days per week for 2 weeks. The series is classed as organism-based. Details: dose 15 mg/kg, route intravenous. Particulars: in vivo. In a few lines: (§5)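 SCID mice carried subcutaneous H146 xenografts, 8 per group, starting mean tumor volume 126 mm³. Dosing was intravenous at 15 mg/kg, daily, 5 days/week for 2 weeks. Body weight and other signs of toxicity were monitored during and after treatment.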

Series [8] deals with Mus musculus. The experiment in a line: Toxicity in SCID mouse assessed as weight loss at 25 mg/kg, iv administered 5 days per week for 2 weeks relative to control. The series is classed as organism-based. The following applies: in vivo. Also on record: dose 25 mg/kg, route intravenous. In a few lines:
as §3

The test system of the next series is NCI-H1417. The experiment in a line: Cytotoxicity against human NCI-H1417 cells assessed as growth inhibition after 4 days by WST assay. Format: functional, cell-based. Particulars: NCI-H1417, 96 h. In a few lines:
as §2

The subject of series [9] is NCI-H146. In words: Induction of apoptosis in human NCI-H146 cells xenografted in SCID mouse assessed as increase in caspase-3 cleavage at 15 mg/kg, iv after 3 to 6 hrs by Western blotting analysis. Format: functional, organism-based. Details: dose 15 mg/kg. In a few lines: (§6)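 SCID mice bearing subcutaneous H146 xenografts of about 100 mm³ got a single intravenous dose of 15 mg/kg or vehicle. Tumors were harvested at 3, 6 or 24 h. Western blot then measured total and cleaved PARP and caspase-3.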

For series [10], the system named is NCI-H146. In words: Induction of apoptosis in human NCI-H146 cells xenografted in SCID mouse assessed as increase in PARP cleavage at 15 mg/kg, iv after 3 to 6 hrs by Western blotting analysis. The series is classed as functional, organism-based. Details: dose 15 mg/kg. In a few lines:
as §6

Series [11] in a line: Toxicity in iv dosed SCID mouse assessed as weight loss administered 5 days per week for 2 weeks. The series is classed as organism-based. Particulars: in vivo. In a few lines:
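Maximum tolerated dose study in SCID mice. Compound was given intravenously at 15 or 25 mg/kg, daily, 5 days a week for 2 weeks. Body weight loss and other signs of toxicity were monitored during and after treatment.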

The nature of series [12]: Antitumor activity against human NCI-H146 cells xenografted in SCID mouse assessed as tumor volume at 15 mg/kg, iv administered 5 days per week for 2 weeks measured on day 117 (reference value: 130 mm'3). Format: functional. In a few lines:
as §4

Another series deals with Bcl-2-like protein 1 (Homo sapiens, UniProt Q07817). In words: Binding affinity to BCL-XL (unknown origin) after 2 hrs by fluorescence polarization assay. In a few lines:
as §1

Series [13] is described as follows: Cytotoxicity against human NCI-H146 cells assessed as growth inhibition after 4 days by WST assay. The series is classed as functional, cell-based. The following applies: NCI-H146, 96 h.
Series [14] deals with Mus musculus. The experiment in a line: Toxicity in SCID mouse xenografted with human NCI-H146 cells assessed as weight loss at 15 mg/kg, iv administered 5 days per week for 2 weeks. The following applies: in vivo. The series is classed as organism-based. Also on record: dose 15 mg/kg, route intravenous. In a few lines:
as §5

Activity calls are given as the source filed them. The calls are words filed in the database; no cut-off is given here.

Sequence of Bcl-2-like protein 1 (Q07817 whole entry): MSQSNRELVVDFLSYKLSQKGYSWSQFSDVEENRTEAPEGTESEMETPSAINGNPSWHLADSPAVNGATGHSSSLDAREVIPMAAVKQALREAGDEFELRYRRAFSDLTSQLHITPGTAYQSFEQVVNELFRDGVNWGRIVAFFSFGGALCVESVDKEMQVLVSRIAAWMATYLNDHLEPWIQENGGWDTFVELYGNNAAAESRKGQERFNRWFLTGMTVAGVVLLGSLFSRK
Sequence of Apoptosis regulator Bcl-2 (P10415 whole entry): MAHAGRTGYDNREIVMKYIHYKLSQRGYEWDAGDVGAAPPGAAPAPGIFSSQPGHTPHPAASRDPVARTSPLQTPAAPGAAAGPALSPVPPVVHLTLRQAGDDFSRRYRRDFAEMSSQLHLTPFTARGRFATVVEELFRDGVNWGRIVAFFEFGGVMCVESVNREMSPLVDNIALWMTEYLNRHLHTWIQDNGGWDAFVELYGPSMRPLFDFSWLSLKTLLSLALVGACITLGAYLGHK

`Cc1c(C(=O)NS(C)(=O)=O)c(-c2cccc(N3CCN(c4ccc(NS(=O)(=O)c5ccc(N[C@H](CCN(C)C)CSc6ccccc6)c([N+](=O)[O-])c5)cc4)CC3)c2)c(-c2ccc(Cl)cc2)n1C(C)C`: the IC50 was greater than 2000 nM in [1]; 1.4 nM in the series on NCI-H187; 1 nM in the series on NCI-H1963; 1.8 nM in series [4]; 2.3 nM in the series with NCI-H1417; 6.9 nM at Bcl-2-like protein 1. Also, the IC50 in series [13] stood at 1.3 nM. Also, the Activity in the series on Mus musculus [2] is less than 5%; with Mus musculus [6] it was “Non-toxic”; in the series with Mus musculus [7], “Non-toxic”; in the series on Mus musculus [8] it was 10%; in series [12] it was 47 mm3; in the series on Mus musculus [14], “Non-toxic”. Moreover, the outcome in the series with NCI-H146 [3], in the series with NCI-H146 [5], with NCI-H146 [9] and with NCI-H146 [10] was Active. Also, the Ki (in [4]; on Bcl-2-like protein 1) was less than 1 nM in each case. For the same molecule, in series [11], the MTD at 2 weeks amounted to 15 mg/kg.
Regarding `CCn1c(C)c(C(=O)NS(C)(=O)=O)c(-c2cccc(N3CCN(c4ccc(NS(=O)(=O)c5ccc(N[C@H](CCN(C)C)CSc6ccccc6)c([N+](=O)[O-])c5)cc4)CC3)c2)c1-c1ccc(Cl)cc1`, the IC50 in series [1] is greater than 2000 nM; with NCI-H187 it was 7.9 nM; in the series with NCI-H1963 it was 8.2 nM; in series [4], 1.8 nM; in the series on NCI-H1417 it was 11.1 nM; on Bcl-2-like protein 1, 7 nM. The half-maximal inhibitory concentration (IC50) in series [13] is 4.8 nM. Besides, the Activity with Mus musculus [2] is less than 5%; in the series with Mus musculus [6] it was “Non-toxic”; with Mus musculus [8] it was 10%. The result in the series with NCI-H146 [3], in the series on NCI-H146 [9] and with NCI-H146 [10] was Active. In series [11], the MTD at 2 weeks was 15 mg/kg.
